Assay results published in ChEMBL document CHEMBL1130028, “A comparison of structure-activity relationships between spermidine and spermine analogue antineoplastics” (J Med Chem, 1997).

Key:
L1210 [1] = experiment: Growth inhibitory activity against L1210 cells (48h); format: functional, cell-based; details: Mus musculus, L1210, 48 h
In short: (§1)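 Murine L1210 leukemia cells were kept in log growth in RPMI-1640 with 10% fetal calf serum or NuSerum, HEPES-MOPS buffer and 1 mM aminoguanidine. IC50 is the concentration giving 50% of untreated control growth, as the mean of at least two experiments.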

[2] = target: Spermidine/spermine N(1)-acetyltransferase (SAT) (Mus musculus) (UniProt Q6P8J2+P48026); experiment: Effect on Spermidine/Spermine-Acetyltransferase (SSAT ) at 10 uM at 48 hour in L1210 cells; format: functional, cell-based
In short: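 L1210 cells were exposed to 10 μM triamine for 48 h. SSAT activity was taken as [14C]N1-acetylspermidine formed from spermidine and [14C]acetyl-CoA, given as percent of untreated control. DENSPM-treated cells served as positive control. Values are the mean of at least three experiments.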

L1210 [3] = experiment: Percentage of spermine after 48 hr exposure to the compound (125 uM ) in L1210 cells; format: functional, Mus musculus
In short: (§2)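 Log-phase L1210 cells were treated for 48 h with analogue at two concentrations. Cells were washed twice in cold RPMI-1640 and extracted with 0.6 N HClO4. Putrescine, spermidine and spermine were quantified by HPLC of dansyl derivatives and given as percent of untreated controls. Runs were in triplicate with untreated controls.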

L1210 [4] = experiment: Percentage of spermidine after 48 hr of exposure to the compound (125 uM ) in L1210 cells; format: functional, Mus musculus; in short: as §2
L1210 [5] = experiment: Intracellular levels in L1210 cells following 500 uM exposure.; format: functional, Mus musculus
In short: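 L1210 cells were grown 48 h in medium containing 500 μM analogue. Cellular contents were analysed by HPLC of dansyl derivatives and given as pmol/10^6 cells, as parent drug and metabolites with the % of total drug in the cell.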

[6] = Effect on ornithine decarboxylase (ODC) tested at 1 uM at 4 hour in L1210 cells; format: functional, Mus musculus
In short: (§3)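 L1210 cells were exposed to 1 μM analogue, for 4 h (ODC) or 6 h (AdoMetDC). Activity was measured as 14CO2 released from [14C]carboxyl-labelled L-ornithine (ODC) or S-adenosyl-L-methionine (AdoMetDC) and given as percent of untreated control. Each run included DEHSPM-treated positive controls. Values are the mean of at least three experiments.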

L1210 [7] = experiment: Percentage of putrescine after 48 hr exposure to the compound (125 uM ) in L1210 cells; format: functional, Mus musculus; in short: as §2
[8] = target: T1, S-adenosylmethionine decarboxylase proenzyme 1 (Mus musculus) (UniProt P0DMN7); experiment: Effect on S-Adenosyl-methionine decarboxylase (AdoMetDC) tested at 1 uM at 6 hour in L1210 cells; format: functional, cell-based; in short: as §3
T1 sequence (whole entry): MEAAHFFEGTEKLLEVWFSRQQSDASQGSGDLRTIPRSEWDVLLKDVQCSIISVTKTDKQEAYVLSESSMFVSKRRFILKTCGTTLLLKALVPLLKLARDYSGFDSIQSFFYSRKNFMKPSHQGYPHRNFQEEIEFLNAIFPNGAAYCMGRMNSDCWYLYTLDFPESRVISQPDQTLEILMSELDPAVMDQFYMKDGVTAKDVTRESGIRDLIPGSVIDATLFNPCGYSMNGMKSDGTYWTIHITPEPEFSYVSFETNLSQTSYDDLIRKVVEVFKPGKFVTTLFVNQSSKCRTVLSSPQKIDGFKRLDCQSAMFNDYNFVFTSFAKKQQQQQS

L1210 [9] = experiment: Percentage of putrescine after 48 hr exposure to the compound (25(10)uM ) in L1210 cells; format: functional, Mus musculus; in short: as §2
[10] = Binding affinity values for polyamine transporter was determined
L1210 [11] = experiment: Percentage of spermidine after 48 hr of exposure to the compound (25(10)uM ) in L1210 cells; format: functional, Mus musculus; in short: as §2
L1210 [12] = experiment: Growth inhibitory activity against L1210 cells (96h); format: functional, cell-based; details: Mus musculus, L1210, 96 h; in short: as §1
L1210 [13] = experiment: Percentage of spermine after 48 hr exposure to the compound (500(100)uM ) in L1210 cells; format: functional, Mus musculus; in short: as §2
L1210 [14] = experiment: Percentage of putrescine after 48 hr exposure to the compound (500(100)uM )in L1210 cells; format: functional, Mus musculus; in short: as §2
L1210 [15] = experiment: Percentage of spermine after 48 hr exposure to the compound (100(10)uM ) in L1210 cells; format: functional, Mus musculus; in short: as §2
L1210 [16] = experiment: Percentage of spermidine after 48 hr of exposure to the compound (100(10)uM ) in L1210 cells; format: functional, Mus musculus; in short: as §2
L1210 [17] = experiment: Percentage of spermidine after 48 hr of exposure to the compound (500(100)uM ) in L1210 cells; format: functional, Mus musculus; in short: as §2
L1210 [18] = experiment: Percentage of putrescine after 48 hr exposure to the compound (100(10)uM) in L1210 cells; format: functional, Mus musculus; in short: as §2
L1210 [19] = experiment: Percentage of putrescine after 48 hr exposure to the compound (500(150)uM ) in L1210 cells; format: functional, Mus musculus; in short: as §2
L1210 [20] = experiment: Percentage of spermine after 48 hr exposure to the compound (500(150)uM ) in L1210 cells; format: functional, Mus musculus
In short: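 Log-phase murine L1210 leukemia cells (RPMI-1640, 10% fetal calf serum or NuSerum, HEPES-MOPS buffer, 1 mM aminoguanidine) exposed 48 h to analogue at two concentrations. Cells washed twice in cold RPMI-1640 and extracted with 0.6 N HClO4. Spermine in extracts quantified by HPLC of DANSYL derivatives and expressed as percent of untreated controls. Triplicate flasks per condition.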

[21] = The chronic lethal dose administered as intraperitoneal injection; format: ADME; details: mouse, ip
In short: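 Female CD-1 mice, 10–12 weeks old. Analogue given as hydrochloride salt by ip injection three times daily for 6 days (18 doses). Appetite, weight and appearance monitored daily, and lethality scored 10 days after the final dose.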

L1210 [22] = experiment: Percentage of spermidine after 48 hr of exposure to the compound (500(150)uM ) in L1210 cells; format: functional, Mus musculus; in short: as §2
L1210 [23] = experiment: Percentage of putrescine after 48 hr exposure to the compound (100(30)uM ) in L1210 cells; format: functional, Mus musculus; in short: as §2
L1210 [24] = experiment: Percentage of spermine after 48 hr exposure to the compound (100(30)uM ) in L1210 cells; format: functional, Mus musculus; in short: as §2
L1210 [25] = experiment: Percentage of spermidine after 48 hr of exposure to the compound (100(30)uM ) in L1210 cells; format: functional, Mus musculus; in short: as §2
L1210 [26] = experiment: Percentage of spermine after 48 hr exposure to the compound (15(1.5)uM ) in L1210 cells; format: functional, Mus musculus; in short: as §2
L1210 [27] = experiment: Percentage of spermidine after 48 hr of exposure to the compound (3(0.3)uM ) in L1210 cells; format: functional, Mus musculus; in short: as §2
L1210 [28] = experiment: Percentage of putrescine after 48 hr exposure to the compound (15(1.5)uM ) in L1210 cells; format: functional, Mus musculus; in short: as §2
L1210 [29] = experiment: Percentage of putrescine after 48 hr exposure to the compound (3(0.3)uM ) in L1210 cells; format: functional, Mus musculus; in short: as §2
L1210 [30] = experiment: Percentage of spermidine after 48 hr of exposure to the compound (15(1.5)uM ) in L1210 cells; format: functional, Mus musculus; in short: as §2
L1210 [31] = experiment: Percentage of spermine after 48 hr exposure to the compound (3(0.3)uM ) in L1210 cells; format: functional, Mus musculus; in short: as §2

Chain of Spermidine/spermine N(1)-acetyltransferase (SAT) (Mus musculus) (P48026 whole entry, looked up): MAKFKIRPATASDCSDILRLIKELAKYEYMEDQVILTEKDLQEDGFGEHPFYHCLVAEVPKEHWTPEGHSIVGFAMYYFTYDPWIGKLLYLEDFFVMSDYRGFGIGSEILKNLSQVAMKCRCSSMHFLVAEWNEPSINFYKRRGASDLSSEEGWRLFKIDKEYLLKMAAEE
Chain of Spermidine/spermine N(1)-acetyltransferase (SAT) (Mus musculus) (Q6P8J2 whole entry, looked up): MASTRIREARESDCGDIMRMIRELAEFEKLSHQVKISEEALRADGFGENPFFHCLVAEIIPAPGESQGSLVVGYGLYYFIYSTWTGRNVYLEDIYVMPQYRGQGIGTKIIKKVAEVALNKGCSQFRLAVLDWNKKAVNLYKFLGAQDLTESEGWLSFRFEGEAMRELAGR

Compound | IC50 (L1210 [1]) [µM] | SSAT [2] [%] | Picoequivalents of amine/10e6 cells (L1210 [5]) | ODC [6] [%] | AdoMetDC [8] [%] | Ki [10] [µM] | IC50 (L1210 [12]) [µM] | LD50 [21] [mg/kg/day] | further results
CCNCCCCNCCCCNCC | 22 | 640 | 16920 | 47 | 90 | 19 | 0.35 | – | Polyamine (L1210 [3]): 97%; Polyamine (L1210 [4]): 3%; Polyamine (L1210 [7]): 0%; Polyamine (L1210 [9]): 0%; Polyamine (L1210 [11]): 6%
CCNCCCNCCCNCC | > 100 | 780 | 13700 | 80 | 45 | 250 | 10 | – | Polyamine (L1210 [13]): 47%; Polyamine (L1210 [14]): 0%; Polyamine (L1210 [15]): 74%; Polyamine (L1210 [16]): 17%; Polyamine (L1210 [17]): 7%; Polyamine (L1210 [18]): 0%
CCNCCCCNCCCNCC | 100 | 1380 | 14050 | 30 | 68 | 19 | 0.7 | 426 | Polyamine (L1210 [19]): 0%; Polyamine (L1210 [20]): 55%; Polyamine (L1210 [22]): 0%; Polyamine (L1210 [23]): 0%; Polyamine (L1210 [24]): 74%; Polyamine (L1210 [25]): 5%
CCNCCCCCNCCCCNCC | 4.5 | 120 | 14590 | 100 | 70 | 64 | 0.2 | 375 | Polyamine (L1210 [26]): 98%; Polyamine (L1210 [27]): 47%; Polyamine (L1210 [28]): 0%; Polyamine (L1210 [29]): 0%; Polyamine (L1210 [30]): 18%; Polyamine (L1210 [31]): 99%
